Data reported in ChEMBL document CHEMBL1125589, “Verapamil analogues with restricted molecular flexibility” (1991).

Key:
[1] = species on record: Cavia porcellus; experiment: Percent inhibition of [Ca2+] induced contraction on K+ depolarized guinea pig aortic strips at […] concentration; type: functional, Aorta
Summary of the method: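 Guinea pig aortic strips were depolarized with K+, and contraction was induced with Ca2+. Percent inhibition of that contraction was measured with the test agent at 5·10^-4 M. Results are given as means ± SEM, n = 5-6.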

[2] = species on record: Cavia porcellus; experiment: Compound was tested in vitro for chronotropic activity on isolated atria preparations of guinea pig.; type: functional
[3] = species on record: Cavia porcellus; experiment: Compound was tested in vitro for ionotropic activity on isolated atria preparations of guinea pig.; type: functional
[4] = species on record: Cavia porcellus; experiment: Compound was tested in vitro for chronotropic activity on isolated atria preparations of guinea pig at 10E-6 M concentration; type: functional
Summary of the method: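 Chronotropic effect was measured on spontaneously beating isolated guinea pig right atria, with the test agent at 10^-6 M.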

[5] = species on record: Cavia porcellus; experiment: Compound was tested in vitro for ionotropic activity on isolated atria preparations of guinea pig at 10E-6 M concentration; type: functional

SMILES | Ca2+ antagonistic activity [1] [%] | Negative chronotropic activity [2] [%] | Negative ionotropic activity [3] [%] | Negative chronotropic activity [4] [%] | Negative ionotropic activity [5] [%]
COc1ccc(CCN(C)[C@H]2CC[C@](C#N)(c3ccc(OC)c(OC)c3)CC2)cc1OC | 59 | 65 | 52 |  | 
COc1ccc(CCN(C)[C@H]2CC[C@@](C#N)(c3ccc(OC)c(OC)c3)CC2)cc1OC | 66 | 67 | 56 |  | 
COc1ccc(CCN(C)CCCC(C#N)(c2ccc(OC)c(OC)c2)C(C)C)cc1OC (centres undefined) [VERAPAMIL] | 79 |  |  | 94 | 60
